Shown are actives, neighbours in structure and some others; about 1.9% of the full set was active somewhere.
Lipid droplet: inhibitors of hepatocyte lipid droplet formation, primary screen, imaging, high-throughput imaging, BODIPY stain. hit rate 0.4% among 240,000. inhibition, % at 6.5 µM. AML12 mouse hepatocytes, oleate lipid droplets;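 active = lipid droplet intensity inhibited by at least 50%, with more than 500 cells counted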
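Material: mouse AML12 hepatocyte cell line, fixed after treatment; Timing: compound with oleate, overnight; Technique: high-content imaging of BODIPY-stained droplets and DAPI nuclei; Probe or stimulus: oleate, 100 µM final; Dosing: compound at 6.5 µM only.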
H9c2 TAG inh: inhibitors of triacylglycerol accumulation, primary screen, cell-based, uHTS, fluorescence, H9c2 | H9c2 cells, Nile Red lipid (TAG) fluorescence; cells loaded with 200 µM oleic acid | inhibition, % at 12.5 µM | hit rate 0.66% among 230,000;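 active = pattern-corrected inhibition of lipid staining of at least 50% with the nuclear-stain viability signal not falling by more than 50%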;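 note: 0% = DMSO wells and 100% = triacsin C control wells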
APP transl inh: inhibitors of APP translation via 5'UTR reporter, primary screen, APP 5'UTR luciferase, SH-SY5Y cells; inhibition, % at 2 µM; SH-SY5Y APP 5'UTR-luciferase reporter, luminescence; hit rate 0.82% among 190,000; AID 1285, 2008;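 active = inhibition above a set limit, derived from the sample mean plus 3 SD, cut at about 45% in these data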
697 NFkB inh: inhibitors of PMA/ionomycin-induced NF-kB reporter, 697 cells, primary screen, B-cell NF-kB inhibitor project, cell-based, luminescence, uHTS | 697 B-cell NF-kB luciferase reporter, 16 h | inhibition, % at 4 µM | hit rate 0.33% among 330,000 | AID 435022, 2010; in the data active = inhibition above about 35%
aSyn 5UTR inh: MLPCN primary screen, SNCA 5' untranslated region | alpha-synuclein 5'UTR reporter, inhibitor activity | inhibition, % (tested at 7.5 µM) | hit rate 0.82% among 300,000 | AID 1813, 2009; in the data active = inhibition above about 60%;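 note: H4 neuroglioblastoma cells stably carrying SNCA 5'UTR luciferase fusion; 0% = DMSO wells and 100% = positive control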
Jurkat NFkB inh: inhibitors of induced NF-kB luciferase reporter, primary screen, TCR NF-kB activation inhibitor project, cell-based, luminescence, uHTS; Jurkat, PMA/ionomycin-induced NF-kB luciferase reporter; inhibition, % at 4 µM; hit rate 0.53% among 330,000; AID 435003, 2010; in the data active = inhibition above about 50%
697 NFkB conf: PMA/ionomycin-induced NF-kB reporter inhibitors, 697 retest, confirmation, B-cell NF-kB inhibitor project, cell-based, luminescence, single concentration | shares compounds with 697 NFkB inh | 697 B-cell NF-kB luciferase, 16 h | inhibition, % at 4 µM | hit rate 35% among 2,000; in the data active = inhibition mostly above about 28%, no sharp cut-off; inactive = mostly below about 22%
* marks the source's active call; other numbers are inactive results; i = inactive; x = not tested or not shown.

SMILES | Lipid droplet | H9c2 TAG inh | APP transl inh | 697 NFkB inh | aSyn 5UTR inh | Jurkat NFkB inh | 697 NFkB conf
Oc1ccc(N=Nc2ccc3ccccc3c2)cc1 | 7 | x | x | -400 | -73 | -122 | -318
NC(=O)c1ccc(NC(=O)CN2CCN(Cc3ccccc3)CC2)cc1 | x | x | x | 13 | 18 | -34 | x
CC(=O)N1c2ccc(S(=O)(=O)N3CCCC(C(=O)NCc4ccccc4)C3)cc2CC1C (stereo unspecified) | -1 | -13 | x | -4 | -6 | 10 | x
CCOC(=O)C(Oc1ccc2c(-c3ccccc3)cc(=O)oc2c1C)c1ccccc1 (stereo unspecified) | -23 | x | -12 | -1 | 21 | 21 | x
NS(=O)(=O)c1ccc(CCNC(=O)c2ccccc2-c2ccccc2)cc1 | -5 | x | x | -9 | 2 | -1 | x
COc1ccc(C(=O)Nc2nc3c(s2)CCCC3)cc1S(=O)(=O)N1CCCc2ccccc21 | 2 | x | 14 | i | 39 | -48 | i
NC(=O)C1CCN(C(=O)COc2ccc3ccccc3c2Br)CC1 | -18 | 1 | x | 57* | -27 | 9 | 60*
O=C(CCN1C(=O)/C(=C/c2ccc(Cl)cc2)SC1=S)Nc1ccc(C(=O)O)cc1 | -21 | x | x | 24 | 9 | -4 | x
CC(C)C(O)(C#CCN1CCCCC1)C(C)C | 19 | -3 | -20 | 7 | -3 | -20 | x
CCc1ccc(/C=C2/SC(=S)N(CCC(=O)Nc3ccc(C(=O)O)cc3)C2=O)cc1 | 1 | -1 | x | 77* | 40 | 13 | 72*
CCSc1nnc(NC(=O)c2cccc(OCc3c(C)noc3C)c2)s1 | -19 | 12 | -17 | -9 | -25 | -5 | x
COc1ccccc1NC(=O)c1cc(S(=O)(=O)N2CCOCC2)ccc1Cl | 0 | 1 | 18 | 0 | 15 | -10 | x
COC(=O)CSc1nnc(-c2sc3ccccc3c2Cl)o1 | x | 1 | 4 | 40* | 22 | -1 | 43*
CCOCCCNc1nc2c(C)cccn2c(=O)c1/C=C1\SC(=S)N(C(C)CC)C1=O (stereo unspecified) | 86* | i | x | 37* | -16 | 6 | 32*
Cc1cnc(NC(=O)c2cc3c(s2)CCCC3)s1 | 5 | -7 | -173 | -328 | 65* | -148 | -359
CSCC[C@H](NC(=O)[C@H]1N2C(=O)c3ccccc3C2SC1(C)C)C(=O)NCc1ccncc1 (stereo partly specified) | 17 | x | x | -1 | -1 | 15 | x
C[C@H](O)[C@@H]1CN2CCc3c([nH]c4ccccc34)[C@@H]2C[C@@H]1N(C)C(=O)Nc1ccc(F)cc1 | x | 22 | x | x | x | x | x
CC(C)N1CCC(C)(C(=O)Nc2cc(-c3ccccc3)nn2C)C1 (stereo unspecified) | x | -15 | x | x | x | x | x
CCn1c(=S)[nH]c2cc(S(=O)(=O)N3CCCCC3)ccc21 | 3 | x | -30 | 36* | -53 | 3 | 30*
CC(CNC(=O)C1CCCCC1C(=O)O)c1ccccc1 (stereo unspecified) | 9 | x | 16 | 3 | 21 | 12 | x
O=C(/C=C/c1ccc(O)c(O)c1)c1ccccc1O | -1 | 24 | x | -276 | -293 | -18 | -180
NC(Cc1cnc[nH]1)c1csc(Nc2ccc(C(F)(F)F)cn2)n1 (stereo unspecified) | x | 23 | x | x | x | x | x
Nc1ccc(CSc2ccc(Cl)cc2)c(Cl)c1 | x | -4 | x | x | x | x | x
CCN(CC)S(=O)(=O)c1cccc(-c2nc3n(n2)Cc2ccccc2-3)c1 | x | x | 10 | -55 | -86 | -48 | x
N#Cc1ccccc1NC(=O)COC(=O)/C=C/c1cn(-c2ccccc2)nc1-c1ccc(Cl)cc1 | 21 | 84 | 13 | x | x | x | x
SMILES | Lipid droplet | H9c2 TAG inh | APP transl inh | 697 NFkB inh | aSyn 5UTR inh | Jurkat NFkB inh | 697 NFkB conf
Clc1ccc(/C=C/c2nc3ccccc3[nH]2)c(Cl)c1 | x | x | -221 | -488 | 68* | -146 | i
CCOC(=O)CN(Cc1sccc1C)C(=O)Nc1ccc(OCC)cc1 | 10 | x | -4 | -4 | 12 | -6 | x
COCCCNc1nc2cc(OC)c(OC)cc2c2nc(-c3ccccc3)nn12 | 22 | x | x | 37* | -4 | -7 | 14
COc1cc(NC(=S)NC(=O)c2ccc(C(C)(C)C)cc2)ccc1NC(=O)c1cccs1 | -26 | x | 24 | i | -27 | -42 | -13
Cc1cc2cc(CN(CC3CCCO3)C(=O)c3cnccn3)c(=O)[nH]c2cc1C (stereo unspecified) | -7 | -9 | -17 | 36* | 4 | 9 | 6
COc1ccc(C(=O)Nc2cc3c(cc2OC)CCCC3)cc1Br | x | 46 | 1 | -19 | -5 | -1 | x
Cc1nn(Cc2c(Cl)cccc2Cl)c(C)c1NC(=O)c1cc(C(C)C)on1 | x | -2 | -9 | -470 | 23 | -55 | i
COc1ccc2nc(-c3ccc(F)cc3)sc2c1 | x | 7 | x | -311 | -2 | -127 | -404
COc1cc(/C=N/NC(=O)c2sc3nc(C)cc(C)c3c2N)ccc1O | 20 | 25 | x | 43* | 1 | 7 | 18
Cc1cccc(NC(=O)c2cc3n(n2)C(C(F)(F)F)CC(c2ccc4c(c2)OCO4)N3)c1 (stereo unspecified) | -6 | x | -5 | 36* | 8 | 17 | 3
CC(C)(C)Cc1c(-c2ccc(C#N)cc2)nc2ccc(Cl)cn12 | x | -18 | x | x | x | x | x
CCC(=O)Nc1cccc(NC(=O)c2ccc(C)cc2Cl)c1 | 8 | 2 | -32 | 16 | -7 | -17 | x
Cc1nc2c(-c3ccccc3)cnn2c(N)c1-c1ccccc1 | -5 | x | x | -428 | 10 | -97 | -248
O=C1N[C@@H](Cc2cn(S(=O)(=O)c3ccccc3)c3ccccc23)C(=O)N[C@H]1Cc1ccccc1 | x | -8 | x | 38* | 5 | 13 | 16
Cc1coc2c1c(C)cc1oc(=O)c(CC(=O)N[C@@H](CC(C)C)C(=O)O)c(C)c12 | 11 | x | x | 23 | -6 | 8 | x
CCCOc1ccccc1/C=C1\SC(N2CCCCC2)=NC1=O | -13 | x | x | -300 | -16 | -57 | -287
COc1ccc2nc(C)cc(SCC(=O)NNC(=O)COc3ccccc3)c2c1 | x | 20 | 0 | 13 | -8 | -9 | x
CCCCNC(=O)CSc1cc(=O)n(C)c2ccccc12 | 4 | -11 | -2 | -12 | 13 | -11 | x
OC(c1cccc(Cl)c1)c1nc(-c2csc3ccccc23)cs1 (stereo unspecified) | x | -34 | x | x | x | x | x
